Bioassay records (PubChem BioAssay)
STEP inh – inhibitors of human striatal-enriched phosphatase STEP; recombinant STEP, OMFP fluorogenic substrate, fluorescence; 360,000 compounds, 0.25% hits; inhibition, % at 20 µM;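 active = inhibition at 20 µM, scaled per plate between control wells, above about 37%, limit read from the data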;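 note: 0% = DMSO with enzyme and substrate and 100% = substrate only without enzyme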
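medium = Bis-Tris buffer pH 6.0, 2.5 mM DTT, 0.005% Tween 20 | test system = STEP (striatal-enriched tyrosine phosphatase) enzyme, cell-free | measure = normalized % inhibition | compound dosing = 20 µM, 1% DMSO | also added = 25 µM OMFP | schedule = reaction 20 min, ambient temperature | measured by = fluorescence read at 480 nm ex / 540 nm em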
Scp-1 inhibitor – inhibitors of human Scp-1 phosphatase. Q9GZU7. Recombinant Scp1, phosphopeptide, malachite green phosphate absorbance. inhibition, % at 20 µM. 340,000 compounds, 0.88% hits. AID 493091;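 active = inhibition above about 50% at 20 µM, limit read from the data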;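 note: plate controls were DMSO wells with enzyme for no effect and wells lacking enzyme for full effect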
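Test system: SCP-1 phosphatase catalytic domain, residues 76-261; measured by: colorimetric phosphate reagent with accelerator and stabiliser, absorbance at 630 nm; timing: enzyme reaction 45 min at room temperature, colour 5 min, stabilisation 30 min; also added: Phosphorylated 17-residue peptide substrate; compound dosing: one concentration, 20 µM, with 1.0% DMSO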
DNMT1 block – DNMT1 (human) enzyme inhibition; P26358; DNMT1 molecular beacon, Hinp1I cleavage, fluorescence; inhibition (reported as % activation of signal), % at 10 µM; 360,000 compounds, 0.83% hits; in the data active = inhibition above about 50%
Target sequence (P26358 504-1616 limits assumed): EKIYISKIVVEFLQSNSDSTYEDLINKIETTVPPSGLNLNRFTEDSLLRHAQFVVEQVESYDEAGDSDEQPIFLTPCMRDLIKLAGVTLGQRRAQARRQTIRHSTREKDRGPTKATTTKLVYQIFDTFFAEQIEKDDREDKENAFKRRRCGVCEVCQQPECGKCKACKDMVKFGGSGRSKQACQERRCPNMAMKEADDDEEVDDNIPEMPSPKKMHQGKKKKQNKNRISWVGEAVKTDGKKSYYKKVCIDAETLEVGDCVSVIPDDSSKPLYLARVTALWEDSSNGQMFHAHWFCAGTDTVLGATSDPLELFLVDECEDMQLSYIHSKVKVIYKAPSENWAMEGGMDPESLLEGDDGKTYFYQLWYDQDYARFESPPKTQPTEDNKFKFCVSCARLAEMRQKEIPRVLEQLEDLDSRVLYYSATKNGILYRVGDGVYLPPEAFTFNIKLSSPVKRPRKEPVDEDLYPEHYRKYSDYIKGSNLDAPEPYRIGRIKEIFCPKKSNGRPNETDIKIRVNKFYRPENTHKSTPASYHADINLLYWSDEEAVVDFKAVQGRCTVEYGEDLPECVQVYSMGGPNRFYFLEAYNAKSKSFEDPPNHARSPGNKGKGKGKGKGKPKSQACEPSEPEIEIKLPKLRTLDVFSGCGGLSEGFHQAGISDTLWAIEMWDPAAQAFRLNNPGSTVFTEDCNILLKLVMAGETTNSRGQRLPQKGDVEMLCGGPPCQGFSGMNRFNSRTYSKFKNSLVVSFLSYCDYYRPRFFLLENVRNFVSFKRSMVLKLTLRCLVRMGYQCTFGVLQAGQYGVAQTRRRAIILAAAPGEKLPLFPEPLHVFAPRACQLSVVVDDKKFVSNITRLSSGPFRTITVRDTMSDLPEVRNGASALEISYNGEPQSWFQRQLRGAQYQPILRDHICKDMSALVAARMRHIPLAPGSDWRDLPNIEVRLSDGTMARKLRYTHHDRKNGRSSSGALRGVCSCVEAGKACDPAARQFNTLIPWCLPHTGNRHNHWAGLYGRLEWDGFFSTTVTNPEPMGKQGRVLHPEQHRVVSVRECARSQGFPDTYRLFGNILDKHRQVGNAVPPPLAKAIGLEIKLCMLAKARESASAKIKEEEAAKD
Rpn11 block – inhibitors of human proteasome Rpn11; human 26S proteasome, Ub4-pepOG fluorescence polarization; 20S core pre-blocked with epoxomicin; O00487; inhibition, % at 20 µM; AID 588493; 360,000 compounds, 0.59% hits;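 active = inhibition at 20 µM, scaled to each plate's controls, above about 33%, limit read from the data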
LMPTP inh – blocks human LMPTP phosphatase. P24666. recombinant LMPTP-A, OMFP fluorogenic substrate, fluorescence intensity. inhibition, % at 20 µM. 360,000 compounds, 0.22% hits. AID 651560;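 active = compounds that cut the enzyme signal by at least half of the control window in the single-dose screen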;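 note: plate controls were DMSO wells with enzyme plus substrate for no effect and substrate without enzyme for full effect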
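material = LMPTP-A | quantity = 0.625 nM enzyme | reagent = OMFP substrate, 400 µM final | buffer or medium = Bis-Tris pH 6.0, DTT, detergent | detection = endpoint fluorescence intensity from OMFP dephosphorylation | dosing = single 20 µM dose | read-out basis = % inhibition relative to no-enzyme and uninhibited control wells | control set = no-enzyme and uninhibited controls | timing = 50 min at room temperature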
Rpn11 inh conf – Rpn11 inhibition confirmation, single concentration | inhibition, % at 20 µM | AID 602318 | purified human 26S proteasome, Ub4-pepOG fluorescence polarization; proteasome pretreated with epoxomicin | shares compounds with Rpn11 block | 1,900 compounds, 29% hits
MMP-2 inh – blocks human MMP-2, flagging nonselective RPN11 hits; inhibition, % at 20 µM; shares compounds with Rpn11 block; 1,900 compounds, 4% hits; recombinant MMP-2, FRET peptide cleavage fluorescence;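 note: human MMP-2 activated beforehand with APMA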
Thrombin FP – blocks bovine thrombin, flagging nonselective RPN11 hits; shares compounds with Rpn11 block; inhibition, % at 20 µM; 1,900 compounds, 13% hits; bovine thrombin cleavage of Ub4-pepOG, fluorescence polarization;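 active = mean inhibition at least 40% at 20 µM, or signal 3 deviations below plate average, so some actives read negative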;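 note: plate controls were thrombin with DMSO for no effect and buffer wells lacking thrombin for full effect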
* hit, by the source's call. The list is not random: actives were taken first. Their share in the collection is about 2%. Cut-off read from the data, not from the text of the source, unless noted: active = inhibition above about 40%; inactive = the rest.

How did COc1ccc(Cn2nnnc2C(c2cc(OC)ccc2OC)N2CCC(C(N)=O)CC2)cc1 (stereo unspecified) do in these assays?
STEP inh: 2; Scp-1 inhibitor: -11; DNMT1 block: -5; Rpn11 block: 125*; LMPTP inh: -3; Rpn11 inh conf: -10; MMP-2 inh: 2; Thrombin FP: -11

What do the screens show for `CCOC(=O)c1sc(NN=C(C(=O)OC)C(=O)OC)c(C(=O)OCC)c1C`?
STEP inh: -2; Scp-1 inhibitor: -4; DNMT1 block: -2; Rpn11 block: 43*; LMPTP inh: 0; Rpn11 inh conf: 11; MMP-2 inh: 34; Thrombin FP: 4

How did O=C(Nc1ccccc1)c1cnc2ccccc2n1 do in these assays?
STEP inh: -1; Scp-1 inhibitor: -6; DNMT1 block: -2; Rpn11 block: 128*; LMPTP inh: 0; Rpn11 inh conf: -1; MMP-2 inh: -19; Thrombin FP: -9

What do the screens show for `c1ccc(-n2nnnc2Sc2ncnc3sc4c(c23)CCCC4)cc1`?
STEP inh: 8; Scp-1 inhibitor: -5; DNMT1 block: 23; Rpn11 block: 47*; LMPTP inh: 4; Rpn11 inh conf: 7; MMP-2 inh: -18; Thrombin FP: 1

Results for COc1ccc(CCN(Cc2cccs2)S(=O)(=O)c2ccc(S(=O)(=O)N(C)C3CCCCC3)cc2)cc1OC ?
STEP inh: -5; Scp-1 inhibitor: -4; DNMT1 block: 0; Rpn11 block: -4; LMPTP inh: 1

How did COC(=O)c1ccc(COc2ccc(/C=C(\C#N)c3nc4ccccc4[nH]3)cc2OC)o1 do in these assays?
STEP inh: 1; Scp-1 inhibitor: -4; DNMT1 block: 4; Rpn11 block: 138*; LMPTP inh: 2; Rpn11 inh conf: 127*; MMP-2 inh: -150; Thrombin FP: 90*

What do the screens show for `COc1ccc2c(Cl)c(C(=O)N/N=C/c3c(C)[nH]c4ccccc34)sc2c1`?
STEP inh: -7; Scp-1 inhibitor: -24; DNMT1 block: -23; Rpn11 block: 72*; LMPTP inh: 2; Rpn11 inh conf: 99*; MMP-2 inh: -15; Thrombin FP: 53*

What do the screens show for `COc1ccc(N2CCN(C3CCCN(Cc4cccc(OC)c4)C3)CC2)cc1` (stereo unspecified)?
STEP inh: -2; Scp-1 inhibitor: -2; DNMT1 block: 2; Rpn11 block: 4; LMPTP inh: 0

Results for O=C(N/N=C(\Cc1ncc[nH]1)c1ccccc1)c1cccnc1 ?
STEP inh: 1; Scp-1 inhibitor: -3; DNMT1 block: 1; Rpn11 block: 5; LMPTP inh: -1

How did O=C(Nc1nc2c(s1)CCCC2)c1ccc(Br)o1 do in these assays?
STEP inh: 6; Scp-1 inhibitor: 4; DNMT1 block: -3; Rpn11 block: 90*; LMPTP inh: -1; Rpn11 inh conf: -3; MMP-2 inh: 2; Thrombin FP: 3

What do the screens show for `NC(c1csc(Nc2cnccn2)n1)c1ccccc1Cl` (stereo unspecified)?
STEP inh: 1; DNMT1 block: 3; Rpn11 block: -3; LMPTP inh: 0

Results for CCN(CC)Cc1c(C(=O)N/N=C/c2ccncc2)nnn1-c1nonc1N ?
STEP inh: -2; Scp-1 inhibitor: -2; DNMT1 block: 3; Rpn11 block: active; LMPTP inh: 0; Rpn11 inh conf: -9; MMP-2 inh: 8; Thrombin FP: -4

What do the screens show for `CCN1CCN(Cc2ccc(NC(=O)c3ccc(C)c(NC(=O)c4csc(-c5ccncc5)n4)c3)cc2C(F)(F)F)CC1`?
STEP inh: 0; Scp-1 inhibitor: -1; DNMT1 block: -7; Rpn11 block: 55*; LMPTP inh: 0; Rpn11 inh conf: 39; MMP-2 inh: -12; Thrombin FP: -7

How did COc1ccc2oc(C(=O)Nc3nc(-c4ccccn4)cs3)c(C)c2c1 do in these assays?
STEP inh: 1; Scp-1 inhibitor: -6; DNMT1 block: 5; Rpn11 block: 42*; LMPTP inh: 5; Rpn11 inh conf: 52*; MMP-2 inh: 13; Thrombin FP: 9

How did O=S1(=O)CCC(n2nccc2-c2ccccc2)C1 (stereo unspecified) do in these assays?
STEP inh: 0; Scp-1 inhibitor: -12; DNMT1 block: 0; Rpn11 block: 0; LMPTP inh: -1

Results for CC12CCC(C(=O)N3CCCCC3)([C@H](Br)C1=O)C2(C)C (stereo partly specified) ?
STEP inh: -2; Scp-1 inhibitor: -7; DNMT1 block: 0; Rpn11 block: -4; LMPTP inh: -1

What do the screens show for `Cc1cc(C)c2nc(-c3ccccn3)cc(C(=O)Nc3ccc(S(=O)(=O)Nc4cc(C)on4)cc3)c2c1`?
STEP inh: 4; Scp-1 inhibitor: 7; DNMT1 block: 34; Rpn11 block: 11; LMPTP inh: 3

What do the screens show for `CCOc1ccc(NC(=O)c2ccc(NC(=O)c3cn4c5c(c(N6CCN(C)CC6)c(F)cc5c3=O)OCC4C)cc2)cc1` (stereo unspecified)?
STEP inh: 3; Scp-1 inhibitor: 0; DNMT1 block: -11; Rpn11 block: 46*; LMPTP inh: -1; Rpn11 inh conf: -2; MMP-2 inh: -11; Thrombin FP: 0

How did COc1ccccc1C(=O)N/C(N)=N/c1nc2ccccc2o1 do in these assays?
STEP inh: 0; Scp-1 inhibitor: -9; DNMT1 block: -1; Rpn11 block: 59*; LMPTP inh: 3; Rpn11 inh conf: 51*; MMP-2 inh: -38; Thrombin FP: 8

What do the screens show for `CCN(CC)c1ccc(N)cc1`?
STEP inh: -1; Scp-1 inhibitor: -9; DNMT1 block: 17; Rpn11 block: 98*; LMPTP inh: 6; Rpn11 inh conf: 42*; MMP-2 inh: -8; Thrombin FP: 26

How did O=C(NCc1ccccc1)C(c1ccc(-c2ccccc2)cc1)N1CCN(c2ccccc2F)CC1 (stereo unspecified) do in these assays?
LMPTP inh: 4

Results for COc1ccccc1C(=O)NNC(=O)CN(C)S(=O)(=O)c1ccc(Cl)cc1 ?
STEP inh: 1; DNMT1 block: 0; Rpn11 block: -1; LMPTP inh: -1

Results for COc1ccccc1NC(=O)CCc1nc2sc3c(c2c(=O)[nH]1)CCCC3 ?
STEP inh: 1; Scp-1 inhibitor: 34; DNMT1 block: 15; Rpn11 block: 44*; LMPTP inh: 7; Rpn11 inh conf: 67*; MMP-2 inh: -27; Thrombin FP: 27
